Test results taken from ChEMBL document CHEMBL5661979, “Pharmacological inhibition of BMK1 suppresses tumor growth through promyelocytic leukemia protein” (Cancer Cell, 2010).
The source made the active and inactive calls. The rule behind the calls is not given here.

Key:
[1] = test system: Tyrosine-protein kinase ABL1 (Homo sapiens), P00519 [F317I]; assay: Inhibition of ABL1 F317I mutant (unknown origin) assessed as remaining activity at 10 uM by ATP-competition binding assay relative to control
[2] = target: T1, Serine/threonine-protein kinase Sgk3 (Homo sapiens, UniProt Q96BR1); assay: Inhibition of SGK3 K1 site in human HeLa cells lysate pre incubated for 15 mins followed by ATP acyl phosphate probe addition and measured after 10 mins by LC-MS/MS analysis; assay type: subcellular
T1 sequence (Q96BR1 whole entry): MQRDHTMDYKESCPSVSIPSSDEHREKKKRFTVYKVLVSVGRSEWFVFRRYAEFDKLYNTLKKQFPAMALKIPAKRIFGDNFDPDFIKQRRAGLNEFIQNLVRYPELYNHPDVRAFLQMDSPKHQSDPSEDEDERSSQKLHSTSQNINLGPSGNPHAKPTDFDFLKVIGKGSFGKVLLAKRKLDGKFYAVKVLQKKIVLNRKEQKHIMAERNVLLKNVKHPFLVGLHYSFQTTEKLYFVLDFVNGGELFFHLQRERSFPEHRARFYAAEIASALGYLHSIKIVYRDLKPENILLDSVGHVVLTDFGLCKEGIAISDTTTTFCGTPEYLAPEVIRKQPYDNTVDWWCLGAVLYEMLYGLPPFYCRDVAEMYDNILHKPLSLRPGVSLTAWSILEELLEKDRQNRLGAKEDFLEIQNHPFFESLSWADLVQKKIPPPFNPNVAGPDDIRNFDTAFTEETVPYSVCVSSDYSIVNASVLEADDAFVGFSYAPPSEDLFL

[3] = target: Phosphatidylinositol 3-kinase catalytic subunit type 3 (Homo sapiens, UniProt Q8NEB9); assay: Inhibition of PIK3C3 in human HeLa cells lysate pre incubated for 15 mins followed by ATP acyl phosphate probe addition and measured after 10 mins by LC-MS/MS analysis; assay type: subcellular
[4] = target: Peripheral plasma membrane protein CASK (Homo sapiens, UniProt O14936); assay: Inhibition of CASK in human HeLa cells lysate pre incubated for 15 mins followed by ADP acyl phosphate probe addition and measured after 10 mins by LC-MS/MS analysis; assay type: subcellular
Method in brief: (§1)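 KiNativ profiling in HeLa lysate (5 mg/mL total protein). Lysate incubated 15 min with inhibitor at 50, 10, 2, 0.8 or 0 μM. ATP or ADP acylphosphate probe then added (5 μM final) and reacted 10 min. Reaction stopped with urea and analysed by targeted MS, using up to four fragment ions per kinase peptide-probe conjugate. % inhibition taken against untreated lysate. Run in duplicate.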

[5] = target: Mitogen-activated protein kinase kinase kinase 8 (Homo sapiens, UniProt P41279); assay: Inhibition of COT in human HeLa cells lysate pre incubated for 15 mins followed by ADP acyl phosphate probe addition and measured after 10 mins by LC-MS/MS analysis; assay type: subcellular
[6] = target: Serine/threonine-protein kinase LATS2 (Homo sapiens, UniProt Q9NRM7); assay: Inhibition of LATS2 in human HeLa cells lysate pre incubated for 15 mins followed by ADP acyl phosphate probe addition and measured after 10 mins by LC-MS/MS analysis; assay type: subcellular
[7] = target: Macrophage-stimulating protein receptor (Homo sapiens, UniProt Q04912); assay: Inhibition of RON in human HeLa cells lysate pre incubated for 15 mins followed by ADP acyl phosphate probe addition and measured after 10 mins by LC-MS/MS analysis; assay type: subcellular
[8] = Inhibition of MSK1/2 in human HeLa cells lysate at 50 uM pre incubated for 15 mins followed by ADP acyl phosphate probe addition and measured after 10 mins by LC-MS/MS analysis relative to control; conditions: 25 min, condition cancer
[9] = target: Serine/threonine-protein kinase 38-like (Homo sapiens, UniProt Q9Y2H1); assay: Inhibition of NDR2 in human HeLa cells lysate at 50 uM pre incubated for 15 mins followed by ADP acyl phosphate probe addition and measured after 10 mins by LC-MS/MS analysis relative to control; assay type: subcellular; conditions: time 25.0 min
[10] = test system: Serine/threonine-protein kinase PLK1 (Homo sapiens), P53350 [UNDEFINED MUTATION]; assay: Inhibition of PLK1 splice variant in human HeLa cells lysate at 10 uM pre incubated for 15 mins followed by ADP acyl phosphate probe addition and measured after 10 mins by LC-MS/MS analysis relative to control; assay type: subcellular; conditions: time 25.0 min
[11] = target: Cyclin-dependent kinase 13 (Homo sapiens, UniProt Q14004); assay: Inhibition of CHED in human HeLa cells lysate at 10 uM pre incubated for 15 mins followed by ADP acyl phosphate probe addition and measured after 10 mins by LC-MS/MS analysis relative to control; assay type: subcellular; conditions: time 25.0 min; method in brief: as §1
[12] = Inhibition of NEK6/7 in human HeLa cells lysate at 10 uM pre incubated for 15 mins followed by ADP acyl phosphate probe addition and measured after 10 mins by LC-MS/MS analysis relative to control; conditions: 25 min, condition cancer
[13] = target: T2, Dual specificity mitogen-activated protein kinase kinase 6 (Homo sapiens) (UniProt P52564); assay: Inhibition of MAP2K6 in human HeLa cells lysate at 2 uM pre incubated for 15 mins followed by ADP acyl phosphate probe addition and measured after 10 mins by LC-MS/MS analysis relative to control; assay type: subcellular; conditions: time 25.0 min
T2 sequence (whole entry): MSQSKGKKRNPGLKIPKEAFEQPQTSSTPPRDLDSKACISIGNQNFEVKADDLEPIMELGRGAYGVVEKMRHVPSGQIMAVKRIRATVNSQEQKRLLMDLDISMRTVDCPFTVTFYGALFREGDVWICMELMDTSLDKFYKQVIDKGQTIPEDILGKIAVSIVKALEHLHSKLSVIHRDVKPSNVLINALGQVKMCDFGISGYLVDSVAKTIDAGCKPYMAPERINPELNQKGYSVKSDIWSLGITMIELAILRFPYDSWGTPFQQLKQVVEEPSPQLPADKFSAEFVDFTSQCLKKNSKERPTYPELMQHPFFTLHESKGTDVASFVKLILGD

[14] = target: Ribosomal protein S6 kinase alpha-3 (Homo sapiens, UniProt P51812); assay: Inhibition of RSK2 domain 2 in human HeLa cells lysate at 50 uM pre incubated for 15 mins followed by ATP acyl phosphate probe addition and measured after 10 mins by LC-MS/MS analysis relative to control; assay type: subcellular; conditions: time 25.0 min
[15] = target: Casein kinase I isoform alpha (Homo sapiens, UniProt P48729); assay: Inhibition of CK1alpha in human HeLa cells lysate at 50 uM pre incubated for 15 mins followed by ATP acyl phosphate probe addition and measured after 10 mins by LC-MS/MS analysis relative to control; assay type: subcellular; conditions: time 25.0 min
[16] = target: Mitogen-activated protein kinase 14 (Homo sapiens, UniProt Q16539); assay: Inhibition of p38a in human HeLa cells lysate at 10 uM pre incubated for 15 mins followed by ATP acyl phosphate probe addition and measured after 10 mins by LC-MS/MS analysis relative to control; assay type: subcellular; conditions: time 25.0 min
[17] = Cmax in Sprague-Dawley rat at 1 mg/kg, iv measured up to 8 hrs by LC-MS/MS analysis; assay type: ADME, organism-based; conditions: in vivo
Lewis lung carcinoma = assay: Antitumor activity against PML knock down mouse LL2 cells transfected with ad-PML allografted in C57Bl/6 mouse assessed as reduction tumor growth at 50 mg/kg, ip administered on day 8 post implantation measured after 20 days; conditions: time 12.0 day

Chain of Macrophage-stimulating protein receptor (Q04912 25-304 limits assumed): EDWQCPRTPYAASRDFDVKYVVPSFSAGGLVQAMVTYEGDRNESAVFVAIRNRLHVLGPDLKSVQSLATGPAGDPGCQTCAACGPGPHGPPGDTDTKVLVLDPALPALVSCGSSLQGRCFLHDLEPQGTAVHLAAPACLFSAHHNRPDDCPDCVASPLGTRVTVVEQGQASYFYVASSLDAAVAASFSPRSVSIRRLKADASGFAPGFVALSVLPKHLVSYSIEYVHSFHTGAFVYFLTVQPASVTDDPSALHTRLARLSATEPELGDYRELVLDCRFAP
Chain of Macrophage-stimulating protein receptor (Q04912 310-1400 limits assumed): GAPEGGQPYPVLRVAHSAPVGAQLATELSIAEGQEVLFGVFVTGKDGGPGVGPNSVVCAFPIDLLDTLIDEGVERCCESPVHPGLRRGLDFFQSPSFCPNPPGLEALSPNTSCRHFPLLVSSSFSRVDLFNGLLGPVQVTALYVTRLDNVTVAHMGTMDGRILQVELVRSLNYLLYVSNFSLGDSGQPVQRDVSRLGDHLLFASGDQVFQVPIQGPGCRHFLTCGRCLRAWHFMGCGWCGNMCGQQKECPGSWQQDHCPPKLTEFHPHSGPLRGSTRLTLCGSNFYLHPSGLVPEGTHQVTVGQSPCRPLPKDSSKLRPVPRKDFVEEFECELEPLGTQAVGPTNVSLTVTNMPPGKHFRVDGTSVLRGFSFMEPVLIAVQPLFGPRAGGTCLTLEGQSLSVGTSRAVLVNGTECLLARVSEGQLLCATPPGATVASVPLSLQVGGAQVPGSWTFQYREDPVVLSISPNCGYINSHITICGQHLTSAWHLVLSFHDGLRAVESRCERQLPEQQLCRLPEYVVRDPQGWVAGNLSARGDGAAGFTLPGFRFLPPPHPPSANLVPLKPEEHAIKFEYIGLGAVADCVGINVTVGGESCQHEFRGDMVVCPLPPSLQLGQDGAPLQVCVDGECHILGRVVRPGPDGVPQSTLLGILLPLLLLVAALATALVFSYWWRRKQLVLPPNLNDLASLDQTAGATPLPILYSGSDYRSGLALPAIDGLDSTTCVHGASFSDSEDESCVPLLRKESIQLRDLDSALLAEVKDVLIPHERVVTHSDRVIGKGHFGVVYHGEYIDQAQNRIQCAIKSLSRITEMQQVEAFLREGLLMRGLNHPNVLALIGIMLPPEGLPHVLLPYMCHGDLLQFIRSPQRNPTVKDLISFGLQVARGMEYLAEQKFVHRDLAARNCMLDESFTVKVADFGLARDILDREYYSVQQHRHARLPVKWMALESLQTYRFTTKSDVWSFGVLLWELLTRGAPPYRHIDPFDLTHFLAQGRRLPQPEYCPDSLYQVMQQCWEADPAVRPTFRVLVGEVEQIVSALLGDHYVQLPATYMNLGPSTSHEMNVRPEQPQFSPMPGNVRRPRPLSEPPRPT
Chain of Serine/threonine-protein kinase 38-like (Q9Y2H1 2-464 limits assumed): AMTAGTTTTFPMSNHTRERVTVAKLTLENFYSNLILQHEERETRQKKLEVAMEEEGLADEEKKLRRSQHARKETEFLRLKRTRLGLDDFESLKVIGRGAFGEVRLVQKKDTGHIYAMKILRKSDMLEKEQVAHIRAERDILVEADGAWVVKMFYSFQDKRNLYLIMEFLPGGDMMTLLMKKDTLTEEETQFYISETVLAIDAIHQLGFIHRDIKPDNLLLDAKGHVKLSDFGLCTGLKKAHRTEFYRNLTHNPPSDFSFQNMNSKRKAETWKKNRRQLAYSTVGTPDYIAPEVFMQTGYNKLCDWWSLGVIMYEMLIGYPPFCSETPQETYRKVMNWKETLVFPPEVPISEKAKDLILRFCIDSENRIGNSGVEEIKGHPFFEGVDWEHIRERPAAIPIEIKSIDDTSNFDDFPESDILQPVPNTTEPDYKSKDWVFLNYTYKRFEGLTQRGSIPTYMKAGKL
Chain of Mitogen-activated protein kinase kinase kinase 8 (P41279 whole entry): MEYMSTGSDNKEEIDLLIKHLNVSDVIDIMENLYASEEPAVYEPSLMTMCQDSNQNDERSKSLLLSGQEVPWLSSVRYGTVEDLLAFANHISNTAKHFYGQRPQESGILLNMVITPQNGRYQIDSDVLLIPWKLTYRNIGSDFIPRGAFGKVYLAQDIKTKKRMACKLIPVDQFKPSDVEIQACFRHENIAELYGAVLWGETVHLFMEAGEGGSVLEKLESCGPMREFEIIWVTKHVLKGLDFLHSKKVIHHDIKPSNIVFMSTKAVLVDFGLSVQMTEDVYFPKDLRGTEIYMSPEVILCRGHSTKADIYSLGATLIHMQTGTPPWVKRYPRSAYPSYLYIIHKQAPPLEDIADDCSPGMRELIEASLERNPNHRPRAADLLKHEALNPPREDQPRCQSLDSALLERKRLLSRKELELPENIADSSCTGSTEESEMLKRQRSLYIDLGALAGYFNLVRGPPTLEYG
Chain of Cyclin-dependent kinase 13 (Q14004 whole entry, looked up): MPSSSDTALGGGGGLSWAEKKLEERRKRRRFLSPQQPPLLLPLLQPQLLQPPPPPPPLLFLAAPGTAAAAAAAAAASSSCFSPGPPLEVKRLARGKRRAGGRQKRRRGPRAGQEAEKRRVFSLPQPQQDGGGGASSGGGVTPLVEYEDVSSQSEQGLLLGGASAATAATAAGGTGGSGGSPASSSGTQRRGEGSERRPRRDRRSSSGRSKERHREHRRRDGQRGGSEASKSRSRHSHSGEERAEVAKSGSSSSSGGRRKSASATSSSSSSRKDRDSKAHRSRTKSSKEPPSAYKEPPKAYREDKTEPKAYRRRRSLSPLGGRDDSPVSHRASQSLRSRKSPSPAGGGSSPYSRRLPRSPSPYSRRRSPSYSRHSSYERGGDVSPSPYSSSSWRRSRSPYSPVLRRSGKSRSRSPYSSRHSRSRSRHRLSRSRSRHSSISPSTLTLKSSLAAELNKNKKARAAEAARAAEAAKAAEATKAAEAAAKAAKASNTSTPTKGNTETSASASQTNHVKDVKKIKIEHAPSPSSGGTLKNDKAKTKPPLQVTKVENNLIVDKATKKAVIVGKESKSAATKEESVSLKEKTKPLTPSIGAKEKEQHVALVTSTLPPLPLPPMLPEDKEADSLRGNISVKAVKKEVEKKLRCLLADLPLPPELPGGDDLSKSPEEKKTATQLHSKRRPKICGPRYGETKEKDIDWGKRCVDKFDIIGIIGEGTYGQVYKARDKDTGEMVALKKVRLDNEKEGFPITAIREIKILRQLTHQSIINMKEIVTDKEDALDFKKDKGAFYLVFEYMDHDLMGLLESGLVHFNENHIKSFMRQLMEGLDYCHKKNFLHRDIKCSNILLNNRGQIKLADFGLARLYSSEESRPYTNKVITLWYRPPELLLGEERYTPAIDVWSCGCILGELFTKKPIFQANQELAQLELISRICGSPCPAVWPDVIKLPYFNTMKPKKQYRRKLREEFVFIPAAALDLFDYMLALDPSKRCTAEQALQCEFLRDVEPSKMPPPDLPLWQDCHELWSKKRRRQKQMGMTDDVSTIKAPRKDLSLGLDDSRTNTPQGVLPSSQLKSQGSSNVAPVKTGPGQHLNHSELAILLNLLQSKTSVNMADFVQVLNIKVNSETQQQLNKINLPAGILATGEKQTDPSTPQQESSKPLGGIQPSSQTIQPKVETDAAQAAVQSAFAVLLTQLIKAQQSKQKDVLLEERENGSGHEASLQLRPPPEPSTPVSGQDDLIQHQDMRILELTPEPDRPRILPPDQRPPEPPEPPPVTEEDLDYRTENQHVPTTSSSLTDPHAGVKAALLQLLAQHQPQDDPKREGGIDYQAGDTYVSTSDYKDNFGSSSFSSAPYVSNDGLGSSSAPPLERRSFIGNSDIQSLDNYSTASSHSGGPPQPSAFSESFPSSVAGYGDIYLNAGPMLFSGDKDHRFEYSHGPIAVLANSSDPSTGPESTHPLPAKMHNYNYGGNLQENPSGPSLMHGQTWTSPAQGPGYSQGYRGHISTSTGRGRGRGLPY
Chain of Casein kinase I isoform alpha (P48729 2-337 limits assumed): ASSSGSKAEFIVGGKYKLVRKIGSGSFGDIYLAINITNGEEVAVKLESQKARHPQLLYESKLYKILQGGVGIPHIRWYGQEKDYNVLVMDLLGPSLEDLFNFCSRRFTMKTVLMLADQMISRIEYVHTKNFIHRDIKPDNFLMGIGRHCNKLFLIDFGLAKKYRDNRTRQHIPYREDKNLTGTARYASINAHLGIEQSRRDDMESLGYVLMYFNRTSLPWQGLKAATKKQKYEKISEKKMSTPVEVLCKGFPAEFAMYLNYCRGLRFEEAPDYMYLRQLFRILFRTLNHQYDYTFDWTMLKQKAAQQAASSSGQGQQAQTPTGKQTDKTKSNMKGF
Chain of Phosphatidylinositol 3-kinase catalytic subunit type 3 (Q8NEB9 whole entry): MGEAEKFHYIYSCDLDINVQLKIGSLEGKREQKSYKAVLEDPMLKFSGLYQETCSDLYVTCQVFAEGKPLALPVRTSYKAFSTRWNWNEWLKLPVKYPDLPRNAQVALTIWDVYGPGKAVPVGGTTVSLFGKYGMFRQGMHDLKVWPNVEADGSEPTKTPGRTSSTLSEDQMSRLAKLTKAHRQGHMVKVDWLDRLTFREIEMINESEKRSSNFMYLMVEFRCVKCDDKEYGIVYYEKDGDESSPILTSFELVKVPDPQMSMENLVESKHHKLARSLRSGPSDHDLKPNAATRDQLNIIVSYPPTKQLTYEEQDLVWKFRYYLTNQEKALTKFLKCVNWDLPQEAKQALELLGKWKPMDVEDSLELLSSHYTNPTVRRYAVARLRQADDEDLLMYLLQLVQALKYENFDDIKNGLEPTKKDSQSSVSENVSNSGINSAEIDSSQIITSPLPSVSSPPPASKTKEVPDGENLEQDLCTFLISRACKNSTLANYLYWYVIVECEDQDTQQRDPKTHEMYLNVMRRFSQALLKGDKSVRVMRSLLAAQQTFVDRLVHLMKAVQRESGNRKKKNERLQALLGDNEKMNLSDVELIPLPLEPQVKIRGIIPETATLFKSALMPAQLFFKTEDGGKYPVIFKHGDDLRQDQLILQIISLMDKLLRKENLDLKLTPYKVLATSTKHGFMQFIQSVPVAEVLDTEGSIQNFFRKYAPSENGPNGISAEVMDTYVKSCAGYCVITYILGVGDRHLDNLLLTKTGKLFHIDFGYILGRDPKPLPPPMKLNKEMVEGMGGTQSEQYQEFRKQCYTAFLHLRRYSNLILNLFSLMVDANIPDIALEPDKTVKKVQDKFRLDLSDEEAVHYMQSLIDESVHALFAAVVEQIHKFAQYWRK

CCOc1cc(N2CCC(O)CC2)ccc1Nc1ncc2c(n1)N(C)c1ccccc1C(=O)N2C
Activity [1]: 30% | IC50 [2]: > 50 µM | IC50 [3]: > 50 µM | IC50 [4]: > 50 µM | IC50 [5]: > 50 µM | IC50 [6]: > 50 µM | IC50 [7]: > 50 µM | inhibition at 50 µM [8]: 10% | inhibition [9]: 6.8% | inhibition [10]: 0.8% | inhibition [11]: 10.7% | inhibition at 10 µM [12]: -11.8% | inhibition [13]: 6.7% | inhibition [14]: 47.7% | inhibition [15]: 0.1% | inhibition [16]: -4% | Cmax [17]: 927 nM | Activity (Lewis lung carcinoma): Active
